# Source: the RNAGym collection of RNA variant scans (doi:10.1126/science.aae0568)
# This sample holds only a part of the variants without activity.
# B1: tRNA (parent)
# chain: GUUCCGUUGGCGUAAUGGUAACGCGUCUCCCUCCUAAGGAGAAGACUGCGGGUUCGAGUCCCGUACGGAACG
# Variants of: B1
# Experiment: yeast fitness relative to wild type (ratio to wild type); higher = fitter; tRNA-Arg(CCU), competitive growth, 37 C, YPD
# In short: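 Amplicons of the tRNA-Arg(CCU) gene were sequenced, 100-nucleotide paired-end, from the start population and from each end population of a pooled yeast competition. The competition, in six parallel replicates, lasted 24 hours in YPD at 37°C. Fitness relative to wild type was calculated from changes in genotype frequencies. Genotypes had to have ≥ 100 starting reads, and estimates < 0.5 were set to 0.5.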
row,Variant,yeast fitness
1,C5G G17A A40C U59C,0.723
2,C5G G17A C22U U28C C46U G58A,≤ 0.5
3,C5G G17A G18A,0.553
4,C5G G17A U26C,≤ 0.5
5,C5G G17A U26C A70C,≤ 0.5
6,C5G G17C,0.651
7,C5G G17C C46U G50A,≤ 0.5
8,C5G G17C G23C,≤ 0.5
9,C5G G17C G23C A57C,≤ 0.5
10,C5G G17C G58C U59C,0.57
11,C5G G17U A45U G68C,≤ 0.5
12,C5G G18A G25A A42G,≤ 0.5
13,C5G G18A G25A C61U A69G,0.574
14,C5G G23A C31G,≤ 0.5
15,C5G G25A,0.981
16,C5G G25A A65G,0.763
17,C5G G25A C46A,0.651
18,C5G G25A G56A,0.803
19,C5G G25A G68U,0.633
20,C5G G25A U54G C55U A70C,≤ 0.5
21,C5G G25C,1.06
22,C5G G25C C62U,0.721
23,C5G G38C,0.565
24,C5G G39C A69U,0.538

row,Variant,yeast fitness
1,C5G G44A,1.02
2,C5G G44C C49G,0.521
3,C5G G44U,0.626
4,C5G G48A,0.978
5,C5G G48A A70U,0.803
6,C5G G48C C49U U54G A65G C66A,≤ 0.5
7,C5G G51A A69U,0.528
8,C5G G51A C62G,≤ 0.5
9,C5G G51A G68C,≤ 0.5
10,C5G G51C C55G A57U C66U,≤ 0.5
11,C5G G51C U54A A69U,0.562
12,C5G G58C A69C,0.794
13,C5G G67U,0.859
14,C5G U7A,0.792
15,C5G U7A C11U A36C G38A G44C,0.589
16,C5G U7C A36C A57U C61A C66G,≤ 0.5
17,C5G U7C C11G G23C U26C C27U A42U,≤ 0.5
18,C5G U7C C11U G25A,≤ 0.5
19,C5G U7C G10A C29G,≤ 0.5
20,C5G U7C G23A,≤ 0.5
21,C5G U7C G51C,0.564
22,C5G U7G,0.564
23,C5G U7G G23C C31U C49U,≤ 0.5
24,C5G U8A,0.641

row,Variant,yeast fitness
1,C5G U8A A15G G41C U47A,≤ 0.5
2,C5G U8A A42C G48C,≤ 0.5
3,C5G U8A G41C G63A,≤ 0.5
4,C5G U8C G41A,≤ 0.5
5,C5G U8G A20C,≤ 0.5
6,C5G U8G G63A,≤ 0.5
7,C5G U13A C22G C29G A40U U54C C61G G67A,≤ 0.5
8,C5G U13C A21C A57U A65U G68C,≤ 0.5
9,C5G U13C C22G G23U C29G A45C G68C A69G,0.531
10,C5G U13G C27G C30A,≤ 0.5
11,C5G U13G C29U A40G C60U A65G,≤ 0.5
12,C5G U13G C29U A40G G68A A70C,≤ 0.5
13,C5G U16A U19G A20C C27U C29U C30U A70G,≤ 0.5
14,C5G U16C A20G A70U,≤ 0.5
15,C5G U16C C31U,0.627
16,C5G U19G C22U A43G C49G,≤ 0.5
17,C5G U26A A36C C61U,≤ 0.5
18,C5G U26C C29U,≤ 0.5
19,C5G U26C C34G U54C,≤ 0.5
20,C5G U26G C34G A40C C46U,≤ 0.5
21,C5G U28A A40C,0.581
22,C5G U28A C34G C46A,≤ 0.5
23,C5G U28A C55G,≤ 0.5
24,C5G U28C U35A,0.545

row,Variant,yeast fitness
1,C5G U28G G38C,≤ 0.5
2,C5G U32A A70U,≤ 0.5
3,C5G U32A G56A,0.634
4,C5G U32C A45G C46A,0.907
5,C5G U35C G44C C62A G68C A69U,≤ 0.5
6,C5G U47A G56U G58C,≤ 0.5
7,C5G U47C C66U,0.627
8,C5G U47C G51A A65C,0.548
9,C5G U59A,0.896
10,C5G U59G G63C,≤ 0.5
11,C5G U64G,0.86
12,C5U A14C A42U,≤ 0.5
13,C5U A14C C34G A37U A40U C66U,≤ 0.5
14,C5U A14C C46A G63C A69U,≤ 0.5
15,C5U A14C G41C G58C C66U,0.523
16,C5U A14C U19C,0.528
17,C5U A14G A21U G56C G68C,≤ 0.5
18,C5U A14G G50C C55U A57G,0.675
19,C5U A14G G50C C55U A57G C66U,≤ 0.5
20,C5U A14G G50C U53C C55U A57G,≤ 0.5
21,C5U A14G G51A A65C,≤ 0.5
22,C5U A14U C31A C46U G48A C49U,0.568
23,C5U A14U C33G C46U A69C,≤ 0.5
24,C5U A14U U16A C66U,0.511

row,Variant,yeast fitness
1,C5U A15C G23C,≤ 0.5
2,C5U A15G,0.912
3,C5U A15G A20C U26C G41C G52C A57U A65U,≤ 0.5
4,C5U A15G A20U A42G G63C,0.65
5,C5U A15G A42U,0.703
6,C5U A15G U16C C66U,≤ 0.5
7,C5U A15U C29U C31U C34U C55U,≤ 0.5
8,C5U A15U U19C,0.672
9,C5U A20C C29A,0.666
10,C5U A20C G63A,0.607
11,C5U A20C U32C A40U G50A G52A,≤ 0.5
12,C5U A20U,0.94
13,C5U A20U C30A G67A A70G,0.657
14,C5U A21C A43C,≤ 0.5
15,C5U A21C C31G G68C,≤ 0.5
16,C5U A21C G44C,0.529
17,C5U A21C G44C C46U,0.532
18,C5U A21G A42C,0.761
19,C5U A21G A42U,0.908
20,C5U A21G A42U G58A C66U,0.706
21,C5U A21G A42U U54G,0.533
22,C5U A21G C27U G41A C66A,≤ 0.5
23,C5U A21G C29U C31A G51C,≤ 0.5
24,C5U A21G U28C A36G C55A,≤ 0.5

row,Variant,yeast fitness
1,C5U A21U A36U A65G,≤ 0.5
2,C5U A21U A57U C60A,≤ 0.5
3,C5U A21U C29U C30G A70U,0.543
4,C5U A21U C30G G52A A70U,0.534
5,C5U A21U C30G G56A C66A,≤ 0.5
6,C5U A21U U32A A40U,0.634
7,C5U A21U U32G,≤ 0.5
8,C5U A36G C55G C66G,≤ 0.5
9,C5U A36U C60U,0.81
10,C5U A37C C46U U53C,≤ 0.5
11,C5U A37G,0.795
12,C5U A37G C62G G68C,≤ 0.5
13,C5U A37U A42U G67A,≤ 0.5
14,C5U A40C,0.851
15,C5U A40G A45U,0.638
16,C5U A40G G56A A69C,0.575
17,C5U A42C G67U,0.69
18,C5U A42G A65C,0.596
19,C5U A43G A69C,0.72
20,C5U A43G C49G A69C,≤ 0.5
21,C5U A45C C61G,0.536
22,C5U A45C G56A,0.801
23,C5U A45G,0.974
24,C5U A45G G67A,0.743

row,Variant,yeast fitness
1,C5U A45U,1.01
2,C5U A45U C49A,0.696
3,C5U A57U,0.663
4,C5U C11A,0.586
5,C5U C11A A20C C22G C30U C31G,≤ 0.5
6,C5U C11A A21G A70G,≤ 0.5
7,C5U C11A A21G G23C,≤ 0.5
8,C5U C11A C22G C55G C60G,0.997
9,C5U C11A C24A U28G,0.63
10,C5U C11A C66G,0.613
11,C5U C11A G50C,0.598
12,C5U C11G A15U U32A U35G C55A C61G,≤ 0.5
13,C5U C11G C22U C30G G58C C60G,≤ 0.5
14,C5U C11U A14U,0.57
15,C5U C11U A15G U53A A65G,≤ 0.5
16,C5U C11U A15U C31U C49U,≤ 0.5
17,C5U C11U A20U,0.561
18,C5U C11U A37G C60G,0.581
19,C5U C11U C24U G44C,≤ 0.5
20,C5U C11U G25C A45C C62A A70U,0.611
21,C5U C22A A36U,0.828
22,C5U C22A C31U G68C,≤ 0.5
23,C5U C22A U32A C60G,≤ 0.5
